# Tests used:
# [1] = test system: Staphylococcus aureus; assay: Antibacterial activity against Staphylococcus aureus ATCC 25923 assessed as growth inhibition incubated for 18 hrs by broth dilution method; assay type: functional; conditions: ATCC 25923, 18 h
# How it was run: (§1)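 Broth microdilution following CA-SFM recommendations. Inoculum was 10^5 CFU in Mueller-Hinton broth with two-fold serial drug dilutions. Plates were incubated 18 h at 37 °C. MIC was the lowest concentration giving complete inhibition of visible growth. Values are means, n = 3.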
# [2] = test system: Acinetobacter baumannii; assay: Potentiation of doxycycline-induced antibacterial activity against Acinetobacter baumannii AYE assessed as concentration required to restore 2 ug/ml doxycycline activity measured after 18 hrs; assay type: functional
# How it was run: (§2)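 Inoculum was 5×10^5 CFU in MHB with two-fold serial dilutions of adjuvant plus fixed doxycycline at 2 μg/mL. […] Repeated independently in triplicate.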
# [3] = test system: Staphylococcus intermedius; assay: Antibacterial activity against Staphylococcus intermedius 1051997 assessed as growth inhibition incubated for 18 hrs by broth dilution method; assay type: functional; conditions: Staphylococcus intermedius, 1051997, 18 h; how it was run: as §1
# [4] = test system: Escherichia coli; assay: Antibacterial activity against Escherichia coli ATCC 25922 assessed as growth inhibition incubated for 18 hrs by broth dilution method; assay type: functional; conditions: ATCC 25922, 18 h; how it was run: as §1
# [5] = test system: Candida albicans; assay: Antifungal activity against Candida albicans ATCC 90028 assessed as growth inhibition incubated for 36 hrs by resazurin dye based assay; assay type: functional; conditions: ATCC 90028, 36 h
# How it was run: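 Yeast was grown 3 days on YPD agar at 30 °C. Colonies were suspended and diluted in YNB broth to 2.5×10^3 CFU/mL, then added to two-fold compound dilutions (0.008–32 μg/mL final), in duplicate. Plates stood 36 h at 35 °C without shaking. Means, n = 2.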
# [6] = test system: Escherichia coli; assay: Potentiation of nalidixic acid-induced antibacterial activity against Escherichia coli ATCC 25922 assessed as concentration required to restore 2 ug/ml nalidixic acid activity measured after 18 hrs; assay type: functional
# [7] = test system: Pseudomonas aeruginosa; assay: Potentiation of erythromycin-induced antibacterial activity against Pseudomonas aeruginosa ATCC 27853 assessed as concentration required to restore 2 ug/ml erythromycin activity measured after 18 hrs; assay type: functional
# [8] = test system: Escherichia coli; assay: Potentiation of doxycycline-induced antibacterial activity against Escherichia coli ATCC 25922 assessed as concentration required to restore 2 ug/ml doxycycline activity measured after 18 hrs; assay type: functional; how it was run: as §2
# [9] = test system: Acinetobacter baumannii; assay: Antibacterial activity against Acinetobacter baumannii ATCC 19606 assessed as growth inhibition incubated for 18 hrs by resazurin dye based assay; assay type: functional; conditions: ATCC 19606 = CIP 70.34 = JCM 6841, 18 h
# How it was run: (§3)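 Overnight cultures were diluted 40-fold in MHB and grown 1.5–2 h at 37 °C to mid-log phase. Cells were added at 5×10^5 CFU/mL final to two-fold compound dilutions (0.008–32 μg/mL final), in duplicate, for 18 h at 37 °C. Resazurin (0.001% final) was added for 2 h and MIC read by eye. Means, n = 2.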
# [10] = test system: Pseudomonas aeruginosa; assay: Potentiation of chloramphenicol-induced antibacterial activity against Pseudomonas aeruginosa ATCC 27853 assessed as concentration required to restore 2 ug/ml chloramphenicol activity measured after 18 hrs; assay type: functional
# [11] = test system: Pseudomonas aeruginosa; assay: Potentiation of doxycycline-induced antibacterial activity against Pseudomonas aeruginosa ATCC 27853 assessed as concentration required to restore 2 ug/ml doxycycline activity measured after 18 hrs; assay type: functional; how it was run: as §2
# [12] = test system: Klebsiella pneumoniae; assay: Potentiation of erythromycin-induced antibacterial activity against Klebsiella pneumoniae ATCC 13443 assessed as concentration required to restore 2 ug/ml erythromycin activity measured after 18 hrs; assay type: functional
# [13] = test system: Acinetobacter baumannii; assay: Potentiation of erythromycin-induced antibacterial activity against Acinetobacter baumannii AYE assessed as concentration required to restore 2 ug/ml erythromycin activity measured after 18 hrs; assay type: functional
# [14] = test system: Klebsiella pneumoniae; assay: Potentiation of chloramphenicol-induced antibacterial activity against Klebsiella pneumoniae ATCC 13443 assessed as concentration required to restore 2 ug/ml chloramphenicol activity measured after 18 hrs; assay type: functional
# [15] = test system: Pseudomonas aeruginosa; assay: Potentiation of nalidixic acid-induced antibacterial activity against Pseudomonas aeruginosa ATCC 27853 assessed as concentration required to restore 2 ug/ml nalidixic acid activity measured after 18 hrs; assay type: functional
# [16] = test system: Klebsiella pneumoniae; assay: Antibacterial activity against Klebsiella pneumoniae ATCC 700603 assessed as growth inhibition incubated for 18 hrs by resazurin dye based assay; assay type: functional; conditions: Klebsiella pneumoniae, 700603, 18 h; how it was run: as §3
# [17] = test system: L6; assay: Cytotoxicity against rat L6 cells measured after 72 hrs by alamar blue assay; assay type: cell-based; conditions: L6, 72 h
# How it was run: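 Rat L6 myoblasts, 4×10^4/well in RPMI 1640 with L-glutamine and 10% FBS, received seven 3-fold dilutions (90 to 0.123 μg/mL) for 72 h. Alamar Blue was added for 2 h and fluorescence read at ex 536/em 588 nm. Podophyllotoxin served as reference. Means, n = 2.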
# [18] = Hemolytic activity against Sprague-Dawley rat RBC assessed as release of hemoglobin at 50 uM incubated for 1 hr relative to control; assay type: ADME, cell-based, Erythrocyte; conditions: red blood cells (erythrocytes), read-out: Activity
# How it was run: (§4)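 Fresh Sprague-Dawley rat erythrocytes were washed in saline and resuspended at 2% v/v. Cells were incubated with compound in DMSO/PBS for 1 h at 37 °C, then centrifuged at 200 g, and supernatant absorbance read at 540 nm. Results were normalised to DMSO/PBS (0%) and 0.1% Triton X-100 (100%). Single-point testing used 50 μM; HC50 came from 10-point curves. Means of three experiments.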
# [19] = test system: Klebsiella pneumoniae; assay: Potentiation of doxycycline-induced antibacterial activity against Klebsiella pneumoniae ATCC 13443 assessed as concentration required to restore 2 ug/ml doxycycline activity measured after 18 hrs; assay type: functional; how it was run: as §2
# [20] = test system: Klebsiella pneumoniae; assay: Potentiation of nalidixic acid-induced antibacterial activity against Klebsiella pneumoniae ATCC 13443 assessed as concentration required to restore 2 ug/ml nalidixic acid activity measured after 18 hrs; assay type: functional
# [21] = Hemolytic activity against Sprague-Dawley rat RBC assessed as release of hemoglobin incubated for 1 hr; assay type: ADME, cell-based, Erythrocyte; conditions: red blood cells (erythrocytes); how it was run: as §4
# [22] = test system: Pseudomonas aeruginosa; assay: Antibacterial activity against Pseudomonas aeruginosa ATCC 27853 assessed as growth inhibition incubated for 18 hrs by broth dilution method; assay type: functional; conditions: ATCC 27853, 18 h; how it was run: as §1
# [23] = test system: Acinetobacter baumannii; assay: Potentiation of chloramphenicol-induced antibacterial activity against Acinetobacter baumannii AYE assessed as concentration required to restore 2 ug/ml chloramphenicol activity measured after 18 hrs; assay type: functional
# [24] = test system: Escherichia coli; assay: Potentiation of erythromycin-induced antibacterial activity against Escherichia coli ATCC 25922 assessed as concentration required to restore 2 ug/ml erythromycin activity measured after 18 hrs; assay type: functional
# [25] = test system: Cryptococcus neoformans; assay: Antifungal activity against Cryptococcus neoformans ATCC 208821 assessed as growth inhibition incubated for 36 hrs by resazurin dye based assay; assay type: functional; conditions: ATCC 208821, 36 h
# How it was run: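 Cryptococcus was grown 3 days on YPD agar at 30 °C, suspended, and diluted in YNB broth to 2.5×10^3 CFU/mL. Cells were exposed to 0.008–32 μg/mL compound (final), in duplicate, for 36 h at 35 °C without shaking. Resazurin (0.006% final) was added for a further 3 h. MIC was read from absorbance at OD570–600. Means, n = 2.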
# [26] = test system: Acinetobacter baumannii; assay: Potentiation of nalidixic acid-induced antibacterial activity against Acinetobacter baumannii AYE assessed as concentration required to restore 2 ug/ml nalidixic acid activity measured after 18 hrs; assay type: functional
# [27] = test system: Escherichia coli; assay: Potentiation of chloramphenicol-induced antibacterial activity against Escherichia coli ATCC 25922 assessed as concentration required to restore 2 ug/ml chloramphenicol activity measured after 18 hrs; assay type: functional
# [28] = Cytotoxicity against human HEK293 cells measured after 20 hrs by resazurin dye based fluorescence assay; assay type: cell-based
# How it was run: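 HEK293 cells, 5,000/well in DMEM with 10% FBS, were exposed to compound for 20 h at 37 °C, 5% CO2. Resazurin (100 μM final) was added for 3 h, then fluorescence read at ex 560/em 590. Signal was normalised to tamoxifen (74 μg/mL, 0%) and untreated growth (100%), and CC50 came from dose-response fitting. Top dose 32 μg/mL. Means, n = 2.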
Compound,MIC [1] [µM],Activity [2] [µM],MIC [4] [µM],MIC [5] [µM],Activity [6] [µM],Activity [7] [µM],Activity [8] [µM],MIC [9] [µM],Activity [10] [µM],Activity [11] [µM],Activity [12] [µM],Activity [13] [µM],Activity [14] [µM],Activity [15] [µM],MIC [16] [µM],IC50 [17] [µM],"hemolysis at 1 h, 50 µM [18] [%]",Activity [19] [µM],Activity [20] [µM],MIC [22] [µM],further results
O=C(NCCCNCCCCNCCCNC(=O)C(=O)c1c[nH]c2cc(Br)ccc12)C(=O)c1c[nH]c2cc(Br)ccc12,6.25,25,100,17.2,>200,200,6.25,> 34,>200,6.25 to 12.5,50,25,200,50,> 34,7.7,91,6.25,25,100,MIC [3]: 3.12 µM; HC50 at 1 h [21]: 20 µM; Activity [23]: >200 µM; Activity [24]: 50 µM; MIC [25]: 1.1 µM; Activity [26]: 200 µM; Activity [27]: >200 µM
COc1cccc2c(C(=O)C(=O)NCCCNCCCCNCCCNC(=O)C(=O)c3c[nH]c4c(OC)cccc34)c[nH]c12,15,15,> 200,38.4,>200,100,3.75,> 38.4,30,3.75 to 7.5,>200,>200,>200,60,> 38.4,62,0,>200,>200,> 200,Activity [23]: >200 µM; CC50 at 20 h [28]: 27.1 µM; Activity [24]: >200 µM; MIC [25]: > 38.4 µM; Activity [26]: >200 µM; Activity [27]: >200 µM

# Source: ChEMBL document CHEMBL4311975, “Exploration of the antibiotic potentiating activity of indolglyoxylpolyamines” (Eur J Med Chem, 2019)
